Assay outcomes from PubChem BioAssay.
M5 antag: human M5 muscarinic receptor antagonists, primary screen, CHO cells, Fluo-8 calcium fluorescence | inhibition, % at 3 µM | AID 624040, 2012 | CHO-hM5 cells, ACh EC80 | 0.59% of 360,000 active | Muscarinic acetylcholine receptor M5 (Homo sapiens), P08912;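 active = inhibition above a per-plate cutoff, the mean of that plate's test compounds plus 3 SD, cut at about 27% in these data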;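 also: 0% = acetylcholine EC80 with DMSO and 100% = DMSO without agonist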
Target sequence (P08912 whole entry, looked up): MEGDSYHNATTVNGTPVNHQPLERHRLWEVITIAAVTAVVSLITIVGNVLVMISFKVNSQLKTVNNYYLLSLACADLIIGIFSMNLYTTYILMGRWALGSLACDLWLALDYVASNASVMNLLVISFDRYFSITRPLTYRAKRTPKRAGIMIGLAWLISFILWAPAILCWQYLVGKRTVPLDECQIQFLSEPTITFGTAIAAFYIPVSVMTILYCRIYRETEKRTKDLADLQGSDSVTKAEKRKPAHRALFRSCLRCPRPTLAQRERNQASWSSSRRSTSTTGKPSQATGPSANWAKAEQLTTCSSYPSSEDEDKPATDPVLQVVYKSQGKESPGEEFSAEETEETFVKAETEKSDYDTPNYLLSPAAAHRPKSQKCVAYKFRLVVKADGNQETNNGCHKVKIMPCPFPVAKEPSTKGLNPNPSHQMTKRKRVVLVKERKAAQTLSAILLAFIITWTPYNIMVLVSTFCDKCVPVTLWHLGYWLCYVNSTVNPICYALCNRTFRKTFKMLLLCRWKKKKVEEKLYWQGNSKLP
M4 antag: human M4 muscarinic receptor antagonists, primary screen, CHO cells, Fluo-8 calcium fluorescence; AID 624125, 2012; inhibition, % at 3 µM; 0.73% of 360,000 active; Muscarinic acetylcholine receptor M4 (Homo sapiens), P08173; CHO-hM4 cells, ACh EC80;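 active = inhibition above its plate's cutoff, the mean inhibition of sample wells plus 3 SD, cut at about 27% in these data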;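 also: 0% = acetylcholine EC80 with DMSO and 100% = DMSO without agonist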
CHRM4 PAM: human M4 muscarinic receptor positive allosteric modulators, primary screen, CHO-K1 cells, Fluo-8 calcium fluorescence; Muscarinic acetylcholine receptor M4 (Homo sapiens), P08173; CHO-K1 hM4/Gqi5, ACh EC20; 0% = ACh EC20, 100% = maximal ACh; activation, % at 3 µM; 0.4% of 360,000 active; AID 624126, 2012;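 active = activation above its plate's cutoff, the mean activation of sample wells plus 3 SD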
M4 ag: human M4 muscarinic receptor agonists, primary screen, CHO-K1 cells, Fluo-8 calcium fluorescence; Muscarinic acetylcholine receptor M4 (Homo sapiens), P08173; CHO-K1 hM4/Gqi5; vehicle 0%, full acetylcholine response 100%; activation, % at 3 µM; 0.14% of 360,000 active;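 active = activation above the run mean over all test wells plus 3 SD, cut at about 32% in these data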;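 also: peak over basal fluorescence ratio per well then scaled between controls; 0% = DMSO wells and 100% = acetylcholine at EC100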
CHRM5 PAM: human M5 muscarinic receptor positive allosteric modulators, primary screen, CHO-K1 cells, Fluo-8 calcium fluorescence | activation, % at 3 µM | 0.3% of 360,000 active | CHO-K1 hM5, ACh EC20 PAM; 0% = ACh EC20, 100% = ACh EC100 | Muscarinic acetylcholine receptor M5 (Homo sapiens), P08912;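 active = activation above the run cutoff, the mean activation of all test compounds plus 3 SD, cut at about 18% in these data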
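Replicates: One well per compound, no replicates | System: Human M5 receptor in CHO-K1 cells | Benchmarks: Low control EC20 acetylcholine (0%), high control EC100 acetylcholine (100%) | Probe or stimulus: Acetylcholine, EC20 level | Times: Fluo-8 loading 80 min at 37 °C plus 30 min room temperature | Signal: Intracellular calcium via Fluo-8 fluorescence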
M5 ag: human M5 muscarinic receptor agonists, primary screen, CHO-K1 cells, Fluo-8 calcium fluorescence; CHO-K1 hM5 cells; 0% DMSO wells, 100% maximal acetylcholine response; activation, % at 3 µM; 0.19% of 360,000 active; AID 624037, 2012;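 active = activation above the run's mean over test compounds plus 3 SD, cut at about 23% in these data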;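 also: signal is peak over basal fluorescence ratio across the kinetic read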
* hit, by the source's call. Hits are enriched below; roughly 1.8% of the tested compounds scored in any of these assays.

SMILES | M5 antag | M4 antag | CHRM4 PAM | M4 ag | CHRM5 PAM | M5 ag
Cc1ccc([N+](=O)[O-])cc1S(=O)(=O)NCCc1c(C)[nH]c2c(C)cccc12 | 19 | 28* | -6 | 4 | -6 | 2
CCN(c1ccccc1)S(=O)(=O)c1ccc(NC(=O)c2nc(S(C)(=O)=O)ncc2Cl)cc1 | 29* | 75* | -15 | 36* | -13 | 3
C=C[C@@H]1c2cc(C)ccc2N(S(=O)(=O)c2ccc(C)cc2)[C@H](c2ccccc2)C1(C#N)C#N | -19 | 0 | 10 | 0 | 19* | 3
Cc1nc2c(C(F)(F)F)cccc2c2c1CCS2 | -5 | -5 | 4 | 0 | 19* | 4
Cc1noc(C)c1-c1ccc(C(=O)Nc2ccccc2)c2occc12 | 8 | -6 | -4 | 7 | -8 | 0
CCOC(=O)c1nn(-c2ccc(F)cc2)c(=O)cc1OCC(=O)Nc1cccc(C)c1 | -5 | -26 | 24* | -1 | -5 | 5
CCCCc1ccc(/C=C2/C(=O)ON=C2c2ccccc2)s1 | -10 | -8 | 27* | 2 | 11 | 0
CCOC(=O)c1cn(Cc2ccccc2)c2cc(C)nn2c1=O | 7 | -11 | -2 | 0 | 0 | 1
COc1ccc(OC)c(C2C(C(=O)c3ccc(C)o3)=C(O)C(=O)N2CCCN2CCOCC2)c1 (configuration not stated) | -9 | -13 | 1 | 1 | 23* | -3
CCc1nc2c(OCc3ccccc3)cccn2c1N(Cc1ccccc1)C(C)=O | 9 | -3 | -3 | 0 | -1 | -2
COc1cccc(C(=O)NCCSCc2ccccc2Cl)c1 | -7 | -9 | -5 | 2 | 18* | -6
Cc1cc(C)nc(Nc2nc3ccccc3o2)n1 | 15 | -10 | -6 | 0 | -9 | -3
Cc1c(P(=S)(c2ccccc2)c2ccccc2)[n+]2ccccc2n1C/C=C/c1ccccc1 | 22 | 29* | -11 | 1 | -18 | -4
Cc1nc2nc(SCC(=O)NCCCN3CCCCCC3)nn2c(C)c1Cc1ccccc1 | 8 | 38* | -21 | 0 | -6 | -8
CN(C)CCNc1nc2sc3c(c2c(=O)n1CCc1ccccc1)CCCCC3 | 17 | 31* | -13 | 19 | -19 | 8
CCN(CC)c1c([N+](=O)[O-])c(=O)n(C)c2ccccc12 | 3 | -1 | 4 | -1 | 8 | -4
COc1ccc(-c2[nH]ncc2Oc2ccccc2OC)c(O)c1 | -2 | -19 | 19* | 2 | -3 | 1
CCOC(=O)C1C(=O)C=C(c2ccc(C)cc2)CC1c1ccccc1 (configuration not stated) | 1 | -3 | -5 | 1 | -9 | -6
Cc1nnc(SCc2c(Cl)cccc2[N+](=O)[O-])s1 | 2 | -5 | 13 | 2 | 20* | 8
Cc1ccccc1C(=O)N(C)[C@H]1C[C@H]2c3[nH]c4ccccc4c3CCN2C(=O)[C@H]1[C@H](C)O | 9 | -4 | -5 | 12 | -5 | 3
Cc1ccc(S(=O)(=O)NC(=O)NCCCCNC(=O)NS(=O)(=O)c2ccc(C)cc2)cc1 | -18 | 7 | 10 | 1 | 21* | 6
COc1ccc(C(=O)C(=O)N2CCC(c3ccccc3)CC2)cn1 | -7 | -1 | -4 | 3 | 4 | 4
COc1ccccc1Cc1c(C2CCCCC2)nc2cc(C)c(Br)c(C)n12 | 6 | -7 | 2 | 0 | -12 | 0
OC1(C#CCN2CCCC2)c2ccccc2-c2ccccc21 | 51* | 47* | -56 | 1 | -32 | -21
C[C@H]1CC[C@@]2(O[C@@H](CCO)C[C@@H](O)[C@@H]2O)O1 | -1 | 3 | 14 | 1 | 1 | 4
SMILES | M5 antag | M4 antag | CHRM4 PAM | M4 ag | CHRM5 PAM | M5 ag
O=P(CCO)(c1ccccc1)c1ccccc1 | 0 | -1 | 3 | 1 | 3 | -1
COc1ccc(N2CCN(C(=O)C3(S(=O)(=O)c4ccc(C)cc4)CC3)CC2)cc1 | -15 | -9 | -4 | 2 | 23* | 0
CC(C)(O)C#Cc1ccc(N2C(c3ccsc3)=Cc3ccc(F)cc3C2c2c[nH]c3ccccc23)cc1 (configuration not stated) | 17 | 2 | 1 | 1 | -10 | -4
Nc1c(C(=O)NCc2ccc3c(c2)OCO3)c2nc3ccccc3nc2n1CCCN1CCOCC1 | 13 | 4 | -1 | 9 | -2 | 0
CC(OC(=O)CCCN=C1NS(=O)(=O)c2ccccc21)C(=O)N(C)c1ccccc1 (configuration not stated) | 3 | -12 | 1 | 2 | 2 | -1
CCN(CC)CCN(C)C(=O)c1[nH]c(C(F)(F)F)nc1-c1ccccc1 | -8 | -13 | 4 | 0 | -2 | 0
O=S(=O)(Nc1cccc2cccnc12)c1ccc(S(=O)(=O)N2CCCC2)cc1 | 9 | 31* | -22 | 3 | -7 | -4
COc1ccc(C2CC(=O)c3cnn(-c4nc(C)cc(C)n4)c3C2)cc1OC (configuration not stated) | 20 | 24 | 11 | 6 | 44* | 7
CCOC(=O)[C@]12CCC=C1N(Cc1ccccc1)C(=O)[C@H](CC(=O)NCc1cccc(C(F)(F)F)c1)C2 | 12 | 12 | -5 | -1 | -8 | -2
O=C(/C=C/[C@H]1O[C@@H](n2ccc(=O)[nH]c2=O)[C@H](O)[C@@H]1O)NCc1ccccc1 | 4 | -10 | 10 | 1 | 0 | 1
Cc1cc(-c2ccccc2)[nH]c(=O)c1S(=O)(=O)c1ccccc1 | 4 | -3 | 2 | 3 | 21* | -4
CN(C)CCCNc1nc2cc(-c3cnn(C)c3)sc2c(=O)n1C | 0 | -2 | 3 | 0 | -2 | 1
OC(CSc1nnnn1-c1ccccc1)Cn1c2ccccc2c2ccccc21 (configuration not stated) | -4 | -18 | 6 | 9 | 0 | 3
Cc1cc(N/N=C/c2ccccc2O)nc(-c2ccccc2O)n1 | 7 | -6 | -2 | 5 | -6 | -2
O=C(COC(=O)/C=C/c1cccc(F)c1)NCc1ccc2c(c1)OCO2 | -4 | -10 | 7 | 0 | 3 | 0
